Measurements published in ChEMBL document CHEMBL1132150, “Synthesis and evaluation of 3-trifluoromethyl-7-substituted-1,2,3, 4-tetrahydroisoquinolines as selective inhibitors of phenylethanolamine N-methyltransferase versus the alpha(2)-adrenoceptor” (J Med Chem, 1999).

Legend:
[1] = target: T1, Phenylethanolamine N-methyltransferase (Bos taurus, UniProt P10938); test: Inhibition of PNMT (Phenylethanolamine N-Methyltransferase) in vitro
T1 sequence (P10938 whole entry): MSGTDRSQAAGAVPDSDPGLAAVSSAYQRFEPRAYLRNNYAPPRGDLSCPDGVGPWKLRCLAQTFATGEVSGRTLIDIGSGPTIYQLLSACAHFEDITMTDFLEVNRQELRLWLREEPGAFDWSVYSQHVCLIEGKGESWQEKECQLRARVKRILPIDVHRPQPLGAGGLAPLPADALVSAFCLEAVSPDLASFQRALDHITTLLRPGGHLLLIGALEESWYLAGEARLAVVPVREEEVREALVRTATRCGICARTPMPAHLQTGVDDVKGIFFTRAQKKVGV
Summary of the method: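 Bovine adrenal PNMT, prepared through the isoelectric precipitation step, assayed radiochemically with phenylethanolamine as the variable substrate and [3H]AdoMet as methyl donor in phosphate buffer pH 8.0. Incubation was 30 min at 37 °C, quenched with borate pH 10, and product was extracted into toluene/isoamyl alcohol and counted. Three inhibitor concentrations spanning 5-fold were run in duplicate, and Ki came from a hyperbolic fit.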

[2] = Selectivity determined by Ki of alpha 2 receptor / Ki of PNMT
[3] = target: T2, Adrenergic receptor alpha-2 (Rattus norvegicus, UniProt P22086+P19328+P22909); test: Compound was tested in vitro for binding affinity against Alpha-2 adrenergic receptor using [3H]clonidine; assay type: protein assay
T2 sequence (P22086 whole entry): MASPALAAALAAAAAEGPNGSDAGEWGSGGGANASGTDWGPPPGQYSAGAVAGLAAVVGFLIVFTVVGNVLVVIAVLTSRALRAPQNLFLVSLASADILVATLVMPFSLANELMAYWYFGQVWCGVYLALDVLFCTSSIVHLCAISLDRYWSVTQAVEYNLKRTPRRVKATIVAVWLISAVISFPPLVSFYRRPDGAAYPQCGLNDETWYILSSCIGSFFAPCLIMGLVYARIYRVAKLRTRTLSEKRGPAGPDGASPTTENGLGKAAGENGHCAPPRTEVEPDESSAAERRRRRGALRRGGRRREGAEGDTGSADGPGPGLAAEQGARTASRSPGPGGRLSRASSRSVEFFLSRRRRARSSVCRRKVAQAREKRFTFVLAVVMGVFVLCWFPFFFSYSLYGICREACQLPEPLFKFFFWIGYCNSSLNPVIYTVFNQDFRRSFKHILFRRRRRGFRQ
T2 sequence (P19328 whole entry): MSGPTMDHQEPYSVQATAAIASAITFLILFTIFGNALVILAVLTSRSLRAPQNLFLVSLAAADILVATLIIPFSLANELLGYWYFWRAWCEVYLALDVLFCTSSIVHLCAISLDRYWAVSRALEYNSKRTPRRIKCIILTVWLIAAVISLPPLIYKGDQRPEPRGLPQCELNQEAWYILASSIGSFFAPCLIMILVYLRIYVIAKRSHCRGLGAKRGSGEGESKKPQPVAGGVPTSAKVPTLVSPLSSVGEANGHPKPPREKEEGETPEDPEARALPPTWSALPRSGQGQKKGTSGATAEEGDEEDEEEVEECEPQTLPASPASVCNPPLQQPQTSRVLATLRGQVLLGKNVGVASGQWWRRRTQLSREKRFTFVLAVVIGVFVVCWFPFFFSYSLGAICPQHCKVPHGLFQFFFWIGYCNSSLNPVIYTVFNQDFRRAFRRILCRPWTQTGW
T2 sequence (P22909 whole entry): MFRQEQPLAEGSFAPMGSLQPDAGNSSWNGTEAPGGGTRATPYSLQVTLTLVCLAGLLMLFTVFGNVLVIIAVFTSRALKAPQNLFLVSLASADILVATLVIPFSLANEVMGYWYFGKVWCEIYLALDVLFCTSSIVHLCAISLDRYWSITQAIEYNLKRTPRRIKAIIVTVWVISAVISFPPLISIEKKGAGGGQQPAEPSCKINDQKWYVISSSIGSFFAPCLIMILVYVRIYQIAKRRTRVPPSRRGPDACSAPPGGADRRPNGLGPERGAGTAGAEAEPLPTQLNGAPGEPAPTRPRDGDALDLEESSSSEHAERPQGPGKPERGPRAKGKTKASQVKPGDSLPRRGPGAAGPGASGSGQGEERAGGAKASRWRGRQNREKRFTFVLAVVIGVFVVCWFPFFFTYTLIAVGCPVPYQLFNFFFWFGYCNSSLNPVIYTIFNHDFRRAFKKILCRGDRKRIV
Summary of the method: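 Rat (male Sprague–Dawley) cortex membranes, washed three times by centrifugation in 50 mM Tris/HCl pH 7.7, incubated 30 min at 25 °C with 2.0 nM [3H]clonidine and varied inhibitor concentrations. Bound ligand was collected by vacuum filtration and counted. Nonspecific binding was defined with 2 μM phentolamine. IC50 came from log–probit analysis, and Ki = IC50/(1+[clonidine]/KD).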

[4] = target: T2, Adrenergic receptor alpha-2; test: The compound was tested in vitro for binding affinity against Alpha-2 adrenergic receptor using [3H]clonidine; assay type: protein assay
Summary of the method: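 Rat cortex membranes from male Sprague–Dawley rats, homogenized in ice-cold 50 mM Tris/HCl (pH 7.7 at 25 °C), washed by three 50000g spins. [³H]clonidine final 2.0 nM, varying inhibitor levels, 25 °C for 30 min. Filtration and scintillation counting. Nonspecific binding with 2 μM phentolamine. IC50 by log–probit analysis, Ki = IC50/(1 + [clonidine]/KD). Tested as HCl or HBr salts.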

[5] = target: T2, Adrenergic receptor alpha-2; test: The compound was tested in vitro for binding affinity against Alpha-2 adrenergic receptor using [3H]clonidine, A precipitate was noted at 1000 uM; assay type: protein assay

FC(F)(F)C1Cc2ccccc2CN1 (stereo not drawn)
Ki [1]: 15 µM | Selectivity [2]: 27

OCC1Cc2ccccc2CN1 (stereo not drawn)
Selectivity [2]: 6 | Ki ([3]; read-out: Ki): 6.6 µM

CS(=O)(=O)c1ccc2c(c1)CNC(CO)C2 (stereo not drawn)
Selectivity [2]: 1000 | Ki ([3]; read-out: Ki): 660 µM

Clc1ccc2c(c1Cl)CNCCC2
Ki [4]: 4.5 µM

c1ccc2c(c1)CCNC2
Selectivity [2]: 0.035

N#Cc1ccc2c(c1)CNC(C(F)(F)F)C2 (stereo not drawn)
Selectivity [2]: 220

CCC1Cc2ccccc2CN1 (stereo not drawn)
Selectivity [2]: 0.028 | Ki [4]: 0.67 µM

NS(=O)(=O)c1ccc2c(c1)CNC(CO)C2 (stereo not drawn)
Selectivity [2]: 4100 | Ki ([4]; read-out: Ki): 1400 µM

O=[N+]([O-])c1ccc2c(c1)CNC(C(F)(F)F)C2 (stereo not drawn)
Ki [1]: 2 µM | Selectivity [2]: 700 | Ki [3]: 1400 µM

COc1ccc2c3c([nH]c2c1)C=NCC3 [CGS-19281A]
Ki [1]: 2.7 µM | Selectivity [2]: 4.4 | Ki [4]: 12 µM

FC(F)(F)C1Cc2ccc(Br)cc2CN1 (stereo not drawn)
Selectivity [2]: > 1900 | Ki [5]: > 1000 µM

COCC1Cc2ccccc2CN1 (stereo not drawn)
Selectivity [2]: 0.3 | Ki ([3]; read-out: Ki): 2.8 µM

CC1Cc2ccccc2CN1 (stereo not drawn)
Selectivity [2]: 0.36

Clc1ccc2c(c1Cl)CNCC2
Ki [1]: 0.22 µM | Selectivity [2]: 0.095

CS(=O)(=O)c1ccc2c(c1)CNC(C(F)(F)F)C2 (stereo not drawn)
Ki [1]: 36 µM | Selectivity [2]: 110
